RGS4 act: RGS4 potentiation or activation; HEK293 M3R/inducible RGS4, carbachol calcium flux Fluo4; active compounds read low; B-score at 10 µM; actives 0.92% (n = 310,000);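 active means B-score of the integrated calcium signal more than 4 SD below the library mean, with starting fluorescence not abnormally high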;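 further: negative B-score means reduced calcium response which marks RGS4 activation or potentiation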
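Material: Inducible-RGS4 HEK293 cells carrying M3 receptor; also added: carbachol at ECmax as muscarinic agonist stimulus; incubation: compound preincubation 20 min at room temperature before agonist; signal: Fluo4-AM (2 µM) calcium-flux fluorescence, kinetic read; measure: integrated calcium ratio converted to B score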
MrgX1 allo act: human MrgX1 positive allosteric modulation, primary screen | Q96LB2 | MrgX1-HEK293, Fluo-4 calcium flux, FDSS; active compounds read high | B-score at 10 µM | actives 0.63% (n = 310,000);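 active means plate-corrected calcium response at least 3 library SD above typical, normal starting fluorescence, not activating the receptor alone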;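 further: compound read alongside a low EC10 to EC30 dose of BAM8-22 agonist; peak minus trough fluorescence over baseline measured at the second addition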
Target sequence (Q96LB2 whole entry, looked up): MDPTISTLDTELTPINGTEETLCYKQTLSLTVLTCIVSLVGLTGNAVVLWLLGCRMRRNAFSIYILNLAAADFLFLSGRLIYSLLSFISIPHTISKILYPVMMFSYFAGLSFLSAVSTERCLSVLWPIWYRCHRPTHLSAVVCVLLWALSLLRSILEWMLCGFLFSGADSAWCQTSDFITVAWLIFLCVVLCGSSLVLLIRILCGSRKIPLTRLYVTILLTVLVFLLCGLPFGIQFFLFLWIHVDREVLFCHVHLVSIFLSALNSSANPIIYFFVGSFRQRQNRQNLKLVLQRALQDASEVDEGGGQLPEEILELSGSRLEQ
RGS4 inh: human RGS4 inhibition. P49798. HEK293 M3R/RGS4 inducible, Fluo-4 calcium flux; active compounds read high; triggered by carbachol at its EC20. B-score at 10 µM. actives 0.45% (n = 310,000). AID 463165;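 active means B-score, a plate-corrected calcium signal, over three deviations above library mean, with baseline fluorescence within five deviations of library mean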;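 further: RGS4 expression induced by doxycycline in cells with stable M3 receptor; B-score is computed from the integrated fluorescence ratio over baseline after carbachol; higher B-score means a larger calcium signal and so more RGS4 inhibition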
Target sequence (P49798 whole entry, looked up): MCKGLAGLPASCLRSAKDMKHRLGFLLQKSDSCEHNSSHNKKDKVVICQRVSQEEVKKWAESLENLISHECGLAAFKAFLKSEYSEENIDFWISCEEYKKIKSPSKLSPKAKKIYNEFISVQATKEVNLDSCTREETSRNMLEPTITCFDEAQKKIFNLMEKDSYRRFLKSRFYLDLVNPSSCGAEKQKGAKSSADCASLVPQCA
MrgX1 antagonist: human MrgX1 receptor antagonism, primary screen; actives 1.3% (n = 310,000); Q96LB2; MRGX1-HEK293 calcium flux, Fluo-4, BAM8-22 antagonism; active compounds read low; B-score at 10 µM; AID 588676;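 active means calcium-response B-score plate-corrected more than 3 library SD below zero, starting fluorescence within 5 deviations, no agonist response on first addition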;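 further: peak minus trough fluorescence over baseline after final BAM8-22 challenge near maximal dose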
MrgX1 agonist: human MrgX1 receptor agonism, primary screen; Q96LB2; MrgX1-HEK293 cells, Fluo-4 calcium fluorescence, agonist mode; active compounds read high; B-score at 10 µM; actives 0.44% (n = 310,000);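 active means calcium response B-score plate-corrected fluorescence ratio at least 3 library SD, with starting fluorescence B-score inside 5 SD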
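Assay system: MrgX1-expressing HEK293 cells / Amount: fifteen thousand cells per well / Doses: test compound in the initial addition of three / Timing: cells plated overnight, dye loaded 0.5 h 37 °C, 0.5 h room temperature / Technique: kinetic calcium dye fluorescence, Fluo-4 NW / Control set: positive and negative controls per plate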
RGS4 inh valid: RGS4 inhibitor validation; shares compounds with RGS4 inh; HEK293 M3R/RGS4, carbachol calcium Fluo-4 fluorescence; carbachol added at its EC20; 0 = buffer wells, 100 = carbachol control; calcium response, % at 10 µM; actives 65% (n = 1,700); AID 492999;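 active means duplicate-averaged calcium response above the buffer-only control mean plus 5 SD of those controls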;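 further: integrated fluorescence ratio F max minus min over baseline F0; higher response in RGS4-induced cells means RGS4 inhibition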
M3R Ca ctr: non-induced cell nonspecific activity of RGS4 inhibitors. shares compounds with RGS4 inh. HEK293 M3R non-induced, carbachol calcium Fluo-4; submaximal (EC20) carbachol stimulus; buffer wells 0%, carbachol control wells 100%. activity (percent), % at 10 µM. actives 20% (n = 1,900). AID 493000; call rule not given here;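 further: RGS4 induction absent so cells express M3R without RGS4; higher means more calcium signal and flags a non-specific hit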
RGS4 inh ctr2: second RGS4 inhibitor counter-screen in uninduced cells lacking carbachol | actives 22% (n = 1,900) | HEK293 M3R/RGS4 non-induced, Fluo-4 calcium, no carbachol; normalised: buffer wells 0%, carbachol wells 100% | AID 493001 | calcium response (agonist-mode artifact), % at 10 µM | shares compounds with RGS4 inh;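 active means duplicate-averaged calcium rise in uninduced cells above buffer wells' mean plus 5 SD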
Large screens that a line does not name were inactive (follow-up assays come after a bar, where shown). Compounds with a hit are over-represented: about 3.5% of the library has one in this group of screens.

COc1ccc(/C=C2/C(=O)N(c3ccccc3)N=C2C)cc1Br	MrgX1 allo act 8.92, RGS4 inh 23.9 | RGS4 inh valid inactive | M3R Ca ctr inactive | RGS4 inh ctr2 inactive
CCOC(=O)c1ccc(NS(=O)(=O)c2ccc3oc(=O)[nH]c3c2)cc1	none
O=C1NN(c2ccccc2)C(=O)/C1=C\c1coc2ccc(O)cc2c1=O	RGS4 inh 7.9, MrgX1 agonist 27 | RGS4 inh valid 30% | M3R Ca ctr inactive | RGS4 inh ctr2 inactive
COc1ccc(C(C[N+](=O)[O-])c2c(C)cc3ccccn23)c(OC)c1 (configuration not stated)	RGS4 inh 13.2, MrgX1 agonist 40.8 | RGS4 inh valid inactive | M3R Ca ctr inactive | RGS4 inh ctr2 inactive
O=C(Nc1ccc(Cl)c(Cl)c1)C1CCCCC1	none (no result: RGS4 act, RGS4 inh)
CCCCC1=CC2=C(c3ccco3)C(=O)C(C)(OC(=O)c3ccc(OC)cc3)C(=O)C2=CN1CCN1CCOCC1 (configuration not stated)	none | RGS4 inh valid inactive | M3R Ca ctr inactive | RGS4 inh ctr2 inactive
CC(=C/C(=O)O)/C=C/c1ccco1	RGS4 inh 5.43 | RGS4 inh valid 7.0% | M3R Ca ctr inactive | RGS4 inh ctr2 inactive
COc1ccccc1CC(NC(C)=O)C(=O)NC1CCN(S(=O)(=O)c2ccccc2)CC1 (configuration not stated)	RGS4 inh 5.71 (no result: MrgX1 allo act, MrgX1 antagonist, MrgX1 agonist) | RGS4 inh valid inactive | M3R Ca ctr inactive | RGS4 inh ctr2 inactive
COC(=O)C1CCN(C(=O)/C(C)=C\c2ccccc2)CC1	none
COC(=O)Cc1[nH]nc2c1C1(C(=O)N(Cc3ccc(Cl)cc3)c3ccccc31)C(C#N)=C(N)O2 (configuration not stated)	RGS4 inh 5.1 | RGS4 inh valid 6.5% | M3R Ca ctr inactive | RGS4 inh ctr2 inactive
COCCC1CCCCN1C(=O)c1ccc2nc(Cc3ccccc3F)oc2c1 (configuration not stated)	none
O=C(N/N=C/C(Br)=C/c1ccccc1)c1n[nH]c2c1CCC2	RGS4 inh 5.1 | RGS4 inh valid 18% | M3R Ca ctr inactive | RGS4 inh ctr2 inactive
CC12CCC(=O)N1C(C(=O)Nc1nc(-c3cc(F)ccc3F)cs1)CS2 (configuration not stated)	none
CCOC(=O)c1ccc(NC(=O)NCc2ccccn2)cc1	none
NC(=O)CC(NC(=O)Cc1ccc(Cl)cc1)c1ccc(NC2CCN(Cc3ccccc3)CC2)c([N+](=O)[O-])c1 (configuration not stated)	none | RGS4 inh valid inactive | M3R Ca ctr inactive | RGS4 inh ctr2 inactive
CCN(CC)c1ccc(N2C(=O)/C(=C\c3cccnc3)SC2=S)cc1	RGS4 inh 7.3 | RGS4 inh valid inactive | M3R Ca ctr inactive | RGS4 inh ctr2 inactive
O=C(c1ccco1)N(CC1CCCO1)c1nc(-c2ccccc2)cs1 (configuration not stated)	none
O=C(Nc1ccccn1)c1ccc(Cl)c([N+](=O)[O-])c1	none
CCOc1cc(/C=C2\C(=N)N3N=C(C)SC3=NC2=O)ccc1OCCOc1cccc(OC)c1	none
Cc1ccc(NS(=O)(=O)c2cc(OCC(N)=O)c(C)cc2Cl)cc1	none
Cn1cc(/C=C/C(=O)c2ccccc2)c2ccccc21	none
CCOc1ccc(C(NC(=O)CC)c2c(O)ccc3ccccc23)cc1 (configuration not stated)	none
COC(=O)c1cc(=O)n(-c2ccc(F)cc2)c(=Nc2ccc(F)cc2)s1	RGS4 inh 13 | RGS4 inh valid 30% | M3R Ca ctr 54% | RGS4 inh ctr2 inactive
CC(C)Sc1cc(N2CCCC2)nc(-c2ccccc2)n1	RGS4 inh 6.21 | RGS4 inh valid 23.0% | M3R Ca ctr 51.0% | RGS4 inh ctr2 inactive
CC(=O)Oc1cc2c(cc1Cl)C1(CC(c3ccccc3Cl)O2)CC(C)(C)NC(=S)N1 (configuration not stated)	RGS4 inh 4.98 | RGS4 inh valid 9.0% | M3R Ca ctr inactive | RGS4 inh ctr2 inactive
COc1ccccc1CC(NC(C)=O)C(=O)NC1CCN(S(=O)(=O)c2ccc(NC(C)=O)cc2)CC1 (configuration not stated)	none | RGS4 inh valid inactive | M3R Ca ctr inactive | RGS4 inh ctr2 inactive
Cc1nn2c(-c3ccc(F)cc3)ccnc2c1Br	none | M3R Ca ctr inactive | RGS4 inh ctr2 inactive
C=C(C)COc1ccc2c(C)c(CC(=O)N3C[C@H]4C[C@@H](C3)c3cccc(=O)n3C4)c(=O)oc2c1C	none
COC(=O)c1c(C)oc2c1cc(NS(=O)(=O)c1ccc(C(=O)O)cc1)c1ccccc12	RGS4 inh 5.61 | RGS4 inh valid 15.5% | M3R Ca ctr inactive | RGS4 inh ctr2 inactive
CN(c1ccccc1)S(=O)(=O)c1cccc2ccccc12	none
N#CCN1CCN(CC(=O)Nc2cccc3ccccc23)CC1	none
Cc1ccc(NCC(=O)N/N=C/c2ccc(-c3cccc(C(F)(F)F)c3)o2)cc1	RGS4 inh 28 | RGS4 inh valid 62% | M3R Ca ctr 37% | RGS4 inh ctr2 inactive
COc1ccccc1Nc1nc2ccc(C)cc2n2cnnc12	none
CCOC(CNC(=O)C1CCN(S(=O)(=O)c2ccc3nc4c(c(C(=O)O)c3c2)CCCCC4)CC1)OCC	none
O=C(CN1C(=O)S/C(=C\C=C\c2ccccc2)C1=O)N1CCOCC1	RGS4 inh 8.5 | RGS4 inh valid 9.5% | M3R Ca ctr inactive | RGS4 inh ctr2 inactive
O=C(O)CCCC(=O)NNC(=O)c1cccc(Br)c1	none
Oc1c(Cl)cc(Cl)c2c1NCCC2	RGS4 inh 9.33 (no result: MrgX1 allo act, MrgX1 antagonist, MrgX1 agonist) | RGS4 inh valid 64.0% | M3R Ca ctr inactive | RGS4 inh ctr2 inactive
Cc1nc2ccccc2c(=O)n1NC(=O)c1c(F)cccc1F	none
COc1cc(NC(=O)C2CCN(S(=O)(=O)c3ccc4[nH]c(=O)oc4c3)CC2)cc(OC)c1	none
Cc1ccccc1-c1nc(CS(=O)CC(=O)NCc2ccccc2)c(C)o1 (configuration not stated)	none
CCOC(=O)[C@@H]1[C@H]2COc3ccccc3[C@H]2N2C(=O)N(c3cccc(F)c3)C(=O)[C@]12C	none | RGS4 inh valid inactive | M3R Ca ctr inactive | RGS4 inh ctr2 inactive
C/C(=N\N=C(/N)SC1CC(=O)N(c2cccc(Cl)c2)C1=O)c1cccs1 (configuration not stated)	none | M3R Ca ctr inactive | RGS4 inh ctr2 inactive
O=C(NCc1ccco1)c1cc2nc(-c3ccc4c(c3)OCO4)cc(C(F)(F)F)n2n1	RGS4 inh 4.66 | RGS4 inh valid inactive | M3R Ca ctr inactive | RGS4 inh ctr2 15.5%
O=c1nc(N2CCCC2)nc(Nc2ccccc2)[nH]1	none | RGS4 inh valid inactive | M3R Ca ctr inactive | RGS4 inh ctr2 inactive
Nn1c(Nc2ccccc2)nc2sc3c(c2c1=O)CCCC3	none | RGS4 inh valid inactive | M3R Ca ctr inactive | RGS4 inh ctr2 inactive

Screening results deposited in PubChem by Johns Hopkins Ion Channel Center.
